Screens: PubChem, several laboratories
MT stabilizer = microtubule stabilizers in HeLa cells; HeLa tubulin immunostaining HCS, 24 h; share of cells brighter than vehicle mean+2SD; % tubulin-high responders, % at 10 µM; 200,000 tested, 0.83% active; AID 2205;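 active means plate Z-score above 3 for both tubulin-high and condensed-nucleus cell shares, with cell loss under 80%, at 10 µM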;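 further: anti alpha tubulin signal scored within the nucleus-defined area of each cell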
Ins promoter up = MIN6 insulin promoter up-regulation; MIN6 insulin promoter-GFP reporter, high-content imaging; stronger effect = higher value; z-score at 5 µM; 190,000 tested, 0.3% active; AID 1625;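 active means z-score above 3 at 5 µM with at least 500 cells counted in the well; inconclusive means wells under 500 cells, flagged as cytotoxic or low count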
bCat nuc transl = beta-catenin nuclear translocation modulation. HeLa beta-catenin nuclear translocation, immunofluorescence imaging. nuclear translocation activity, % at 5 µM. 190,000 tested, 0.3% active. AID 1665;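 active means nuclear translocation activity above 50% at 5 µM, with a well cell count of 50 or more; inconclusive means wells under 50 cells across six images, flagged as toxic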;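 further: per-cell ratio of nuclear to cytoplasmic median beta-catenin stain intensity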
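Assay system: human HeLa cells, native beta-catenin; doses: 5 µM primary, 0.02–20 µM confirmation; incubation: compound treatment 24 h, 37°C, 5% CO2; technique: fluorescence imaging of beta-catenin antibody stain plus DAPI; measure: % activation, nuclear-to-cytoplasmic median beta-catenin signal ratio per cell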
Furin inhibitor = inhibitors of human furin; 220,000 tested, 0.061% active; purified furin, fluorogenic substrate cleavage; inhibition, % at 20 µM or 30 µM; AID 463115; P09958; in the data active means inhibition above about 25%
Target sequence (P09958 108-714 limits assumed): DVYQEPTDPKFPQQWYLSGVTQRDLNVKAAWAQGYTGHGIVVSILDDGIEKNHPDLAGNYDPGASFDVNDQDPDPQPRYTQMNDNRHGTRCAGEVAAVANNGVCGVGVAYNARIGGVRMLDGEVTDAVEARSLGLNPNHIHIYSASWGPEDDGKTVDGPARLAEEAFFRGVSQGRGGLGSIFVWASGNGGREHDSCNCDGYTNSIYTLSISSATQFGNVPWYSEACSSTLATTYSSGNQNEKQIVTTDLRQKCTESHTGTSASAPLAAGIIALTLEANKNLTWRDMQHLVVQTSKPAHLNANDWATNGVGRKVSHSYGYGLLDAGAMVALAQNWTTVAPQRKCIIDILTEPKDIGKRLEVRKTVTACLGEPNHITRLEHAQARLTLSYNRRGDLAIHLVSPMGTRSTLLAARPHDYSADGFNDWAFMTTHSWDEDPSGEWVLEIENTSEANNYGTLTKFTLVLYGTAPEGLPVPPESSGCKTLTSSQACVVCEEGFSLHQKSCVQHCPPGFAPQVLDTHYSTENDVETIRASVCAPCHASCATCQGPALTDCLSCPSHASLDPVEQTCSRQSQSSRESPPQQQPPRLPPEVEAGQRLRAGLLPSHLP
Autophagy HCS = modulators of autophagy; AID 463193; calls only at 10 µM (by protocol); MEF GFP-LC3 puncta imaging; test concentration mostly 10 µM; 190,000 tested, 0.98% active;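 active means percentage of spot-positive cells more than 3 SD above its plate mean, without a fluorescence outlier flag or 80% toxicity; inconclusive means no clear call, values can overlap the other calls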
HSV replic up = increases HSV replication in cells; HSV replication augmentation in cells, fold increase; maximum fold increase; 220,000 tested, 0.005% active; in the data active means maximum fold increase above about 1.5; inconclusive means no clear call, values can overlap the other calls; tested in PC3 cells
Numbers stand for hits. Hits are enriched below; roughly 1.9% of the tested compounds scored in any of these assays.

How did Cc1ccnc(N2C(=O)c3cccc4c([N+](=O)[O-])ccc(c34)C2=O)c1 do in these assays?
MT stabilizer: inactive; Ins promoter up: 3.1; bCat nuc transl: inactive; Furin inhibitor: inactive; Autophagy HCS: inactive

How did Cc1ccc(S(=O)(=O)N(C)c2ccc(N)cc2)cc1 do in these assays?
MT stabilizer: inactive; Ins promoter up: inactive; bCat nuc transl: inactive; Furin inhibitor: inactive; Autophagy HCS: inactive; HSV replic up: inactive

Results for CCC1=Nc2cc(C(=O)NCc3cccnc3)ccc2Sc2ccc(C)cc21 ?
bCat nuc transl: 64; Furin inhibitor: inactive; HSV replic up: inactive

How did CC1CC(=O)C2=C(C1)OC(N)=C(C#N)C2c1coc2ccccc2c1=O (centres undefined) do in these assays?
MT stabilizer: inactive; Ins promoter up: 3; bCat nuc transl: inactive; Furin inhibitor: inactive; Autophagy HCS: inactive; HSV replic up: inactive

What do the screens show for `COc1ccc2[nH]c3c(N4CCc5ccccc5C4)ncnc3c2c1`?
bCat nuc transl: 115; Furin inhibitor: inactive; HSV replic up: inactive

How did O=c1c(Cl)c(Cl)cnn1Cc1nnc(-c2ccccc2Br)o1 do in these assays?
MT stabilizer: inactive; Ins promoter up: inconclusive; bCat nuc transl: inactive; Furin inhibitor: inactive; Autophagy HCS: inactive; HSV replic up: inactive

How did O=C(NCCN1CCCC1)C1(S(=O)(=O)c2ccc(Cl)cc2)CC1 do in these assays?
MT stabilizer: inactive; Ins promoter up: 3.06; bCat nuc transl: inactive; Furin inhibitor: inactive; Autophagy HCS: inactive; HSV replic up: inactive

Results for CCc1nnc(NC(=O)CSc2nnc(COc3ccc(C)cc3)n2-c2ccccc2)s1 ?
MT stabilizer: 33; Ins promoter up: inactive; bCat nuc transl: inactive; Furin inhibitor: inactive; Autophagy HCS: inactive; HSV replic up: inactive

What do the screens show for `O=C(O)CCC(=O)Nc1ccc(C(=O)OCC(=O)c2ccc(Cl)cc2Cl)cc1`?
MT stabilizer: inactive; bCat nuc transl: inactive; Furin inhibitor: inactive; Autophagy HCS: inactive; HSV replic up: inactive

How did COc1ccc(-c2cnnc(N/N=C/c3ccc(-c4ccc([N+](=O)[O-])cc4)o3)n2)cc1 do in these assays?
MT stabilizer: 40; Ins promoter up: inactive; bCat nuc transl: 81; Furin inhibitor: inactive; Autophagy HCS: inactive; HSV replic up: inactive

How did CC(C)c1ccc(/C=C(\c2nc3ccccc3[nH]2)S(=O)(=O)c2ccccc2)cc1 do in these assays?
MT stabilizer: 27.4; Ins promoter up: inactive; bCat nuc transl: inactive; Furin inhibitor: inactive; Autophagy HCS: inactive; HSV replic up: inactive

How did CCC1=Nc2cc(C(=O)NCc3ccco3)ccc2Sc2ccc(Cl)cc21 do in these assays?
MT stabilizer: inactive; Ins promoter up: inactive; bCat nuc transl: inactive; Furin inhibitor: inactive; Autophagy HCS: inactive; HSV replic up: inactive

Results for Cc1cccc(OCC(=O)N/N=C/c2ccc3c(c2)OCO3)c1 ?
MT stabilizer: inactive; Ins promoter up: inactive; bCat nuc transl: inactive; Furin inhibitor: inactive; Autophagy HCS: inactive; HSV replic up: inactive

What do the screens show for `O=C1CC(c2ccc(O)cc2)Oc2cc(O)cc(O)c21` (centres undefined)?
MT stabilizer: inactive; bCat nuc transl: inactive; Furin inhibitor: inactive; Autophagy HCS: inactive; HSV replic up: inactive

Results for C=C1CCN([C@@H](Cc2ccccc2)C(=O)NCc2ccc(Cl)cc2)S(=O)(=O)c2ccccc21 ?
HSV replic up: inactive

What do the screens show for `O=C(/C=C/c1ccco1)NC(=S)Nc1ccc(N2CCCC2)cc1`?
MT stabilizer: 13; Ins promoter up: inactive; bCat nuc transl: inactive; Furin inhibitor: inactive; Autophagy HCS: inactive; HSV replic up: inactive

What do the screens show for `COc1ccccc1NC(=O)C1=C(C)NC(SCC(=O)c2ccc(C)cc2)=C(C#N)C1c1ccco1` (centres undefined)?
MT stabilizer: inactive; Ins promoter up: 3.3; bCat nuc transl: inactive; Furin inhibitor: inactive; Autophagy HCS: active

Results for Cc1ccc(CNC(=O)COC(=O)CCC(=O)c2cccs2)cc1 ?
MT stabilizer: inactive; Ins promoter up: inactive; bCat nuc transl: inactive; Furin inhibitor: inactive; Autophagy HCS: inactive; HSV replic up: inactive

Results for CCC(C)c1ccccc1NC(=O)COC(=O)c1ccc2[nH]c3c(c2c1)CCCC3 (centres undefined) ?
MT stabilizer: 13; Ins promoter up: inactive; bCat nuc transl: inactive; Furin inhibitor: inactive; Autophagy HCS: inactive; HSV replic up: inactive

How did O=c1[nH]c(SCc2ccc(Cl)cc2)nc2ccccc12 do in these assays?
MT stabilizer: inactive; Ins promoter up: inactive; bCat nuc transl: inactive; Furin inhibitor: inactive; Autophagy HCS: inactive; HSV replic up: inactive

What do the screens show for `COc1ccc(CN(CC2CCC(C(=O)O)CC2)C(=S)Nc2cc(Cl)ccc2OC)cc1` (centres undefined)?
MT stabilizer: inactive; Ins promoter up: inactive; bCat nuc transl: inactive; Furin inhibitor: inactive; Autophagy HCS: inactive; HSV replic up: inactive

How did CC(C)OC(=O)c1c2c(n3ccccc13)C(=O)c1ccccc1C2=O do in these assays?
MT stabilizer: inactive; Ins promoter up: 12; bCat nuc transl: inactive; Furin inhibitor: inactive; Autophagy HCS: inactive; HSV replic up: inconclusive

How did O=C(c1ccco1)N1CCN(C(=O)N2c3ccccc3Sc3ccccc32)CC1 do in these assays?
MT stabilizer: 13.9; Ins promoter up: inactive; bCat nuc transl: inactive; Furin inhibitor: inactive; Autophagy HCS: active; HSV replic up: inactive

How did Cc1[nH]c2ccccc2c1CCC(N)=O do in these assays?
MT stabilizer: inactive; Ins promoter up: inactive; bCat nuc transl: inactive; Furin inhibitor: inactive; Autophagy HCS: inactive; HSV replic up: inactive

How did CCc1nnc(NC(=O)CSc2nc3cc4c(cc3cc2CC)OCCO4)s1 do in these assays?
MT stabilizer: inactive; Ins promoter up: inactive; bCat nuc transl: inactive; Furin inhibitor: inactive; Autophagy HCS: active; HSV replic up: inactive

What do the screens show for `Cc1[nH][nH]c(=O)c1C(c1c(C)[nH][nH]c1=O)c1cn(Cc2ccccc2Cl)c2ccccc12`?
MT stabilizer: 25; Ins promoter up: inactive; bCat nuc transl: inactive; Furin inhibitor: inactive; Autophagy HCS: inactive; HSV replic up: inactive

What do the screens show for `O=C1c2ccccc2C(=O)C1c1ccnc2ccccc12`?
MT stabilizer: inactive; Furin inhibitor: inactive; Autophagy HCS: inactive; HSV replic up: inactive

What do the screens show for `COc1cc(C(c2c(C)[nH][nH]c2=O)c2c(C)[nH][nH]c2=O)cc(OC)c1OC`?
MT stabilizer: inactive; Ins promoter up: inactive; bCat nuc transl: inactive; Furin inhibitor: inactive; Autophagy HCS: active; HSV replic up: inactive

Results for COc1ccc(NC(=O)C2CCC(C)(C(=O)O)C2(C)C)cc1 (centres undefined) ?
MT stabilizer: inactive; Ins promoter up: inactive; bCat nuc transl: inactive; Furin inhibitor: inactive; Autophagy HCS: inactive; HSV replic up: inactive

Results for CCCCOc1ccc(-n2nc(C)cc2C)nn1 ?
MT stabilizer: inactive; Ins promoter up: inactive; bCat nuc transl: inactive; Furin inhibitor: inactive; Autophagy HCS: inactive; HSV replic up: inactive

How did Cc1nc(C)c(C(=O)O)c(-c2cccs2)c1C(=O)O do in these assays?
Ins promoter up: inactive; bCat nuc transl: inactive; Furin inhibitor: inactive; HSV replic up: inactive
